From ChEMBL document CHEMBL2417373, “Substituted tetrahydroisoquinolines as selective antagonists for the orexin 1 receptor” (J Med Chem, 2013)
Calls of active or inactive are those of the source. The calls are words filed in the database; no cut-off is given here.

Assays:
Homo sapiens = species: Homo sapiens; test: Selectivity ratio of Ke for OX2 receptor (unknown origin) to Ke for OX1 receptor (unknown origin)
[1] = molecular target: T1, Orexin receptor type 2 (Homo sapiens) (UniProt O43614); test: Antagonist activity at OX2 receptor (unknown origin) expressed in RD-HGA16 cells assessed as inhibition orexin A-induced calcium mobilization by fluorescence assay; assay type: functional, cell-based
T1 sequence (whole entry): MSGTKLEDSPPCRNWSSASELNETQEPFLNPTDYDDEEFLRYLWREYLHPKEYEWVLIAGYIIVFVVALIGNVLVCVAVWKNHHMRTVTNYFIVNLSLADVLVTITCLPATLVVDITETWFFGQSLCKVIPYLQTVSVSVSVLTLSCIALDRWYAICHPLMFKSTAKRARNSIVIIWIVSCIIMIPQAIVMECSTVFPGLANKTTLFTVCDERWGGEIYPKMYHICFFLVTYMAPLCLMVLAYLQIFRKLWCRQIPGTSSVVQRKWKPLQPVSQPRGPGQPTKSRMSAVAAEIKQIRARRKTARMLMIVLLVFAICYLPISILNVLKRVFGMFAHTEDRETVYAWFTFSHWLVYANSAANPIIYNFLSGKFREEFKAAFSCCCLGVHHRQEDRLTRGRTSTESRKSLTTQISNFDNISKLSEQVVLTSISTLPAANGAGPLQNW

[2] = molecular target: T2, Orexin/Hypocretin receptor type 1 (Homo sapiens) (UniProt O43613); test: Antagonist activity at OX1 receptor (unknown origin) expressed in RD-HGA16 cells assessed as inhibition orexin A-induced calcium mobilization by fluorescence assay; assay type: functional, cell-based
T2 sequence (whole entry): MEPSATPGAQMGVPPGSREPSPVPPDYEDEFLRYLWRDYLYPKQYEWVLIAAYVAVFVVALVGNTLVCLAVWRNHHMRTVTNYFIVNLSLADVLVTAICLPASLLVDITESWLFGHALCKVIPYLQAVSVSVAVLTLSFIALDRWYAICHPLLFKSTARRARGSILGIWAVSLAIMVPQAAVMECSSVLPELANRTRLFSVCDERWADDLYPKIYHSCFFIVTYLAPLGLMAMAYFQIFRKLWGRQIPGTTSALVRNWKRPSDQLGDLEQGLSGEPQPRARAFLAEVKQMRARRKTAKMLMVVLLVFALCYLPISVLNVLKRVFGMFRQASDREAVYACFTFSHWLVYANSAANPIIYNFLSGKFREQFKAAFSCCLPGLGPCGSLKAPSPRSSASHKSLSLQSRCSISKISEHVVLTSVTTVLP

[3] = molecular target: T2, Orexin/Hypocretin receptor type 1 (Homo sapiens); test: Agonist activity at OX1 receptor (unknown origin) expressed in RD-HGA16 cells assessed as calcium mobilization at 10 uM by fluorescence assay; assay type: functional, cell-based
Rattus norvegicus [4] = test: Antiaddictive activity in Sprague-Dawley rat assessed as reduction of cocaine-induced conditioned place preference at 20 mg/kg, ip administered 10 mins before cocaine challenge measured for 15 mins; assay type: functional, organism-based; set-up: dose 20 mg/kg
In short: (§1)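 Unbiased two-compartment place conditioning in rats. Pretest 30 min with free access, first 15 min scored. Rats excluded if >75% or <25% of time in one side. Eight alternating conditioning days, 30 min confinement, vehicle on odd days and drug on even days. In the combination group, compound was given 10 min before cocaine 10 mg/kg. Injection volume 1 mL/kg. Preference score = drug-side time on test day minus pretest.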

Rattus norvegicus [5] = test: Induction of conditioned place preference in Sprague-Dawley rat at 20 mg/kg, ip measured for 15 mins; assay type: organism-based; set-up: dose 20 mg/kg, route intraperitoneal; details: in vivo, 0.25 h; in short: as §1
Orexin receptor type 2 = molecular target: T3, Orexin receptor type 2 (Homo sapiens, UniProt O43614); test: Antagonist activity at OX2 receptor (unknown origin)
T3 sequence (O43614 whole entry): T1 sequence (whole entry)

Structure (SMILES) | Ratio (Homo sapiens) | Ke(app) [1] [µM] | Ke(app) [2] [nM] | Activity [3] | Activity (Rattus norvegicus [4]) | Activity (Rattus norvegicus [5]) | IC50 (Orexin receptor type 2) [µM]
COc1ccc(CC2c3cc(OC)c(OC)cc3CCN2CC(=O)N[C@@H](C)c2ccccc2)cc1OC (single isomer, unassigned; diastereomer 2) | > 125 | > 10 | 80 | inactive | – | – | –
COc1ccc(CC2c3cc(OCC(F)(F)F)c(OC)cc3CCN2CC(=O)NCc2cccnc2)cc1OC (centres undefined) | – | – | 8.5 | inactive | Active | Non-toxic | –
CNC(=O)[C@@H](c1ccccc1)N1CCc2cc(OC)c(OC)cc2[C@@H]1CCc1ccc(C(F)(F)F)cc1 [ALMOREXANT] | – | – | – | – | – | – | 8.1
